Results from ChEMBL document CHEMBL1137637, “Quinuclidine derivatives as potential antiparasitics” (Antimicrob Agents Chemother, 2007).
≈ marks a conversion by molar mass, not a printed value.

Legend:
[1] = system: Trypanosoma brucei rhodesiense; assay: Trypanocidal activity against Trypanosoma brucei rhodesiense STIB 900 bloodstream form after 72 hrs by resazurin assay; format: functional, organism-based; settings: STIB 900, 72 h
Method in brief: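 T. b. rhodesiense STIB 900 bloodstream forms in MEM with 2-mercaptoethanol and 15% heat-inactivated horse serum, with serial drug dilutions. Incubated 72 h at 37°C in 5% CO2. Resazurin added for 2–4 h more, fluorescence read at ex 536/em 588 nm. IC50 from sigmoidal curve. Duplicate, with an independent repeat for actives.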

[2] = system: Trypanosoma cruzi; assay: Antitrypanosomal activity against trypomastigotes of Trypanosoma cruzi Tulahuen C2C4 containing lacZ gene in rat L6 cells after 4 days by chlorophenol red-beta-D-galactopyranoside/Nonidet assay; format: functional, organism-based; settings: Tulahuen C2C4, L6, 96 h
Method in brief: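 L-6 rat myoblasts seeded at 2,000 cells/well in RPMI 1640 with 10% FBS and 2 mM L-glutamine. After 24 h, 5,000 T. cruzi Tulahuen C2C4 lacZ trypomastigotes added with serial drug dilution. Incubated at 37°C in 5% CO2 for 4 days. CPRG/Nonidet substrate added and colour read at 540 nm after 2–4 h. IC50 from sigmoidal curve. Duplicate determinations.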

[3] = molecular target: T1, Farnesyltransferase, putative (Leishmania major, UniProt Q4Q5W4); assay: Inhibition of Leishmania major recombinant squalene synthase expressed in Escherichia coli by liquid scintillation counter
T1 sequence (Q4Q5W4 whole entry): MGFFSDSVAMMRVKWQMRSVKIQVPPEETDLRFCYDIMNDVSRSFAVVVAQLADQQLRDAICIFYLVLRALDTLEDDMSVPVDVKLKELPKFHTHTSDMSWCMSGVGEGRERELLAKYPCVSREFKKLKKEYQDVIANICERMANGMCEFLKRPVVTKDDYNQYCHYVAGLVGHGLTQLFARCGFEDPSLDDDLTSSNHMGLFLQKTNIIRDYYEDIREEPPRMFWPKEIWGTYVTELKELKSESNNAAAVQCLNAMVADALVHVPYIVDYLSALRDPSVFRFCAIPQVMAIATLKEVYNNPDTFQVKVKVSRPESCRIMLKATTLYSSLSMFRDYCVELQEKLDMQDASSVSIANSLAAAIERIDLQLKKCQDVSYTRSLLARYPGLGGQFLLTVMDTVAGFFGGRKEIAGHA
Method in brief: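 Soluble E. coli extract expressing L. major SQS truncated by 16 N-terminal and 40 C-terminal residues. Buffer: 50 mM phosphate pH 7.4, 20 mM MgCl2, 5 mM CHAPS, 1% Tween 80, 10 mM DTT, BSA, 0.25 mM NADPH, and a glucose-6-phosphate/G6PDH regenerating system. Substrate 0.5 μM radiolabelled farnesyl pyrophosphate. Squalene band counted by scintillation. IC50 from hyperbolic plot of five concentrations in duplicate, usually run twice.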

[4] = system: Leishmania amazonensis; assay: Inhibition of sterol biosynthesis in Leishmania mexicana amazonensis promastigotes assessed as reduction in exogenous cholesterol level at 10 uM after 96 hrs by gas-liquid chromatography; format: functional; set-up: scale not given: the % may be the effect or the level left
Method in brief: (§1)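 L. mexicana promastigotes exposed to compound for 96 h. Total lipids extracted and neutral sterols separated from polar lipids by silicic acid column chromatography. Sterols analysed by TLC and by quantitative capillary gas-liquid chromatography with mass spectrometry. Composition expressed as mass % of free sterols, compared with untreated control.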

[5] = system: Leishmania amazonensis; assay: Inhibition of sterol biosynthesis in Leishmania mexicana amazonensis promastigotes assessed as reduction in endogenous cholesta-5,7,24-trien-3beta-ol level at 10 uM after 96 hrs by gas-liquid chromatography; format: functional; set-up: scale not given: the % may be the effect or the level left; method in brief: as §1
[6] = system: Leishmania donovani; assay: Antileishmanial activity against Leishmania donovani MHOM/ET/67/L82 axenic amastigotes after 72 hrs by resazurin assay; format: functional, organism-based; settings: MHOM/ET/67/L82, 72 h
Method in brief: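 L. donovani MHOM/ET/67/L82 amastigotes grown axenically at 37°C in synthetic minimal medium at pH 5.4 with 10% heat-inactivated FBS under 5% CO2. 1 × 10⁵ amastigotes per well with seven threefold dilutions, 30 to 0.041 μg/ml. After 72 h, resazurin added for 2–4 h more. Fluorescence read at ex 536/em 588 nm. IC50 taken from sigmoidal curve. Run in duplicate, with an independent repeat for actives.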

[7] = system: Leishmania amazonensis; assay: Inhibition of sterol biosynthesis in Leishmania mexicana amazonensis promastigotes assessed as reduction in endogenous 5-dehydro episterol level at 10 uM after 96 hrs by gas-liquid chromatography; format: functional; set-up: scale not given: the % may be the effect or the level left; method in brief: as §1
[8] = molecular target: T2, Squalene synthase (Homo sapiens, UniProt P37268); assay: Inhibition of human recombinant squalene synthase expressed in Escherichia coli BL21(DE3 pLysS) up to 1 uM by liquid scintillation counter
T2 sequence (P37268 whole entry): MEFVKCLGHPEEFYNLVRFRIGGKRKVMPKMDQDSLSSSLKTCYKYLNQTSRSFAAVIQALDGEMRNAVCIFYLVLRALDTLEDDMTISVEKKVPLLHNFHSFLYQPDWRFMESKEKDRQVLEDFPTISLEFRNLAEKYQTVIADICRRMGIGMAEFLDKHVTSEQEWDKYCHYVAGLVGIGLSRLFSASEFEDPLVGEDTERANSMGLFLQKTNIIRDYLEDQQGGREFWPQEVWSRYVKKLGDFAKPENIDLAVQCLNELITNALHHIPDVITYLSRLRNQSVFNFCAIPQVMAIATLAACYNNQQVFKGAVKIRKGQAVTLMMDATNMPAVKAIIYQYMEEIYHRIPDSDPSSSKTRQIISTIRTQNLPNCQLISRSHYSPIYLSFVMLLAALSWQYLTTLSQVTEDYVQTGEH
Method in brief: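 Human SQS in extracts of E. coli BL21(DE3 pLysS) carrying pHSS16, assayed under the same conditions as the L. major enzyme. Buffer: phosphate pH 7.4, MgCl2, CHAPS, Tween 80, DTT, BSA, and NADPH with a regenerating system. Substrate 0.5 μM radiolabelled farnesyl pyrophosphate. Squalene band radioactivity counted by scintillation.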

[9] = system: Leishmania amazonensis; assay: Antileishmanial activity against Leishmania mexicana amazonensis promastigotes by trypan blue exclusion method; format: functional, organism-based
Method in brief: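 L. mexicana amazonensis promastigotes cultured in liver infusion-tryptose medium with lactalbumin and 10% FCS at 26°C, unagitated. Cultures started at 2 × 10⁶ cells/ml and drug added at 0.5–1 × 10⁷ cells/ml. Density counted by electronic particle counter and hemocytometer. Viability by trypan blue exclusion. Triplicate growth experiments.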

[10] = system: Leishmania amazonensis; assay: Inhibition of sterol biosynthesis in Leishmania mexicana amazonensis promastigotes assessed as reduction in endogenous episterol level at 10 uM after 96 hrs by gas-liquid chromatography; format: functional; set-up: scale not given: the % may be the effect or the level left; method in brief: as §1
[11] = system: L6; assay: Cytotoxicity against rat L6 cells after 72 hrs by resazurin assay; format: cell-based; settings: L6, 72 h
Method in brief: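 L-6 cells seeded at 4 × 10⁴ cells/ml in RPMI 1640 with 10% FBS and 2 mM L-glutamine. After 24 h, medium replaced with serial drug dilution and incubated for 72 h at 37°C in 5% CO2. Resazurin added for 2–4 h, fluorescence read at ex 536/em 588 nm. IC50 from sigmoidal curve. Duplicate, with an independent repeat for actives.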

[12] = system: Leishmania amazonensis; assay: Inhibition of sterol biosynthesis in Leishmania mexicana amazonensis promastigotes assessed as reduction in endogenous cholesta-7,24-dien-3beta-ol level at 10 uM after 96 hrs by gas-liquid chromatography; format: functional; set-up: scale not given: the % may be the effect or the level left; method in brief: as §1
[13] = system: Plasmodium falciparum; assay: Antiplasmodial activity after 48 hrs against chloroquine and pyrimethamine-resistant Plasmodium falciparum K1 in human erythrocytes by [3H]hypoxanthine uptake; format: functional, organism-based
Method in brief: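 P. falciparum K1 in human red cells in RPMI 1640 with 5% Albumax, exposed to serial drug dilutions. Incubated 48 h at 37°C under reduced oxygen, then 0.5 μCi [³H]hypoxanthine per well for 24 h more. Cells harvested onto glass-fibre filters and counted by scintillation. Result expressed as % of untreated control, with IC50 from sigmoidal curve. Duplicate, plus an independent repeat for actives.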

[14] = system: Leishmania amazonensis; assay: Inhibition of sterol biosynthesis in Leishmania mexicana amazonensis promastigotes assessed as reduction in endogenous cholesta-7,24-dien-3beta-ol level at 3 uM after 96 hrs by gas-liquid chromatography; format: functional; set-up: scale not given: the % may be the effect or the level left; method in brief: as §1
[15] = system: Leishmania amazonensis; assay: Inhibition of sterol biosynthesis in Leishmania mexicana amazonensis promastigotes assessed as reduction in exogenous cholesterol level at 3 uM after 96 hrs by gas-liquid chromatography; format: functional; set-up: scale not given: the % may be the effect or the level left; method in brief: as §1
[16] = system: Leishmania amazonensis; assay: Inhibition of sterol biosynthesis in Leishmania mexicana amazonensis promastigotes assessed as reduction in endogenous episterol level at 3 uM after 96 hrs by gas-liquid chromatography; format: functional; set-up: scale not given: the % may be the effect or the level left; method in brief: as §1
[17] = system: Leishmania amazonensis; assay: Inhibition of sterol biosynthesis in Leishmania mexicana amazonensis promastigotes assessed as reduction in endogenous 5-dehydro episterol level at 3 uM after 96 hrs by gas-liquid chromatography; format: functional; set-up: scale not given: the % may be the effect or the level left; method in brief: as §1
[18] = system: Leishmania amazonensis; assay: Inhibition of sterol biosynthesis in Leishmania mexicana amazonensis promastigotes assessed as reduction in endogenous cholesta-5,7,24-trien-3beta-ol level at 3 uM after 96 hrs by gas-liquid chromatography; format: functional; set-up: scale not given: the % may be the effect or the level left; method in brief: as §1

| Structure (SMILES) | IC50 [1] [µM] | IC50 [2] [µM] | IC50 [3] [µM] | Activity [4] [%] | Activity [5] [%] | IC50 [6] [µM] | Activity [7] [%] | IC50 [8] | MIC [9] [µM] | Activity [10] [%] | IC50 [11] [µM] | Activity [12] [%] | IC50 [13] [µM] | Activity [14] [%] | Activity [15] [%] | Activity [16] [%] | Activity [17] [%] | Activity [18] [%] |
| --- | --- | --- | --- | --- | --- | --- | --- | --- | --- | --- | --- | --- | --- | --- | --- | --- | --- | --- |
| C(=C1/CN2CCC1CC2)/c1ccccc1 | 16 | > 151 | > 1 | 10.6 | 3.7 | > 151 | 70.7 | Not Active | > 10 | 12.2 | 382 | 2.8 | 0.8 |  |  |  |  |  |
| O=Cc1ccc(/C=C2\CN3CCC2CC3)cc1 | 13.1 | > 132 | > 1 | 11.2 | 14 | > 132 | 62 | Not Active | > 10 | 8.2 | > 396 | 4.6 | > 22 |  |  |  |  |  |
| c1ccc(CC2CN3CCC2CC3)cc1 (stereo not given) | 60.6 | 130 | > 1 | 14.9 | 23.2 | > 149 | 2.8 | Not Active | > 10 | 51.3 | > 447 | 2.9 | 5.4 |  |  |  |  |  |
| OC[C@@H]1CC2CCN1C[C@@H]2C#Cc1ccc(OCc2ccccc2)cc1 (stereo not given in full) | 1.2 | 3.4 | > 1 | >99 |  | 7.4 |  |  | 10 (≈ 3.47 µg/mL) |  | 16.1 |  | 0.6 | 15.9 | 61.4 | 22.7 |  |  |
| C(=C1/CN2CCC1CC2)/c1ccc2ccccc2c1 | 0.5 | 2.8 | > 1 |  |  | 88.2 |  | Not Active | 3 (≈ 0.748 µg/mL) |  | 25.6 |  | 0.9 |  | 57.8 |  | 42.2 |  |
| C(=C1CN2CCC1CC2)c1ccc(C2OCCO2)cc1 | 12.5 | > 111 | > 1 | 14.1 | 12.7 | 38.6 | 54.9 | Not Active | > 10 | 11.7 | 212 | 6.7 | 14.2 |  |  |  |  |  |
| C(=C1/CN2CCC1CC2)/c1ccc(C2OCCO2)cc1 | 5.5 | 46 | > 1 | 25.4 | 18.5 | 82.1 | 16.1 | Not Active | > 10 | 14.2 | 136 |  | 12.3 |  |  |  |  |  |
| c1ccc2cc(CC3CN4CCC3CC4)ccc2c1 (stereo not given) | 2.5 | 25.4 | > 1 |  |  | > 119 |  | Not Active | 3 (≈ 0.754 µg/mL) |  | 98.2 |  | 1.8 | 3.5 | 26.4 | 9.3 | 49.6 | 11.2 |
| OC[C@H]1CC2CCN1C[C@@H]2C#Cc1ccc(OCc2ccccc2)cc1 (stereo not given in full) | 1.2 | 3.1 | > 1 | >99 |  | 8 |  |  | 10 (≈ 3.47 µg/mL) |  | 16.6 |  | 1.1 |  | 21.2 | 14.2 | 63.2 | 10.7 |
